The source made the active and inactive calls. No cut-off for these calls is given here.
How the values were obtained:
[1] = test system: Salmonella typhimurium; experiment: Antibacterial activity against intracellular multidrug-resistant Salmonella typhimurium ATCC14028 infected in mouse RAW264.7 cells assessed as reduction in intracellular bacterial survival level by RFP staining based high-content image analysis; type: functional, organism-based, Salmonella enterica subsp. enterica serovar Typhimurium; details: Salmonella enterica, ATCC14028, RAW264.7
In short: (§1)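 RAW264.7 cells were seeded for 20 h, then infected for 1 h at MOI 50 with RFP-expressing bacteria (2 h subculture, OD600 0.6 ≈ 1×10^8 CFU/mL). Gentamicin 100 mg/L was given for 1 h, then compound plus 20 mg/L gentamicin for 24 h. Cells were stained with CellTracker Green, fixed, and stained with DAPI. Whole-well high-content imaging gave intracellular RFP intensity for EC50 and DAPI nuclei counts for CC50.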

[2] = Cytotoxicity against mouse RAW264.7 cells assessed as reduction in number of cells by DAPI staining based high-content image analysis; type: toxicity, cell-based
In short: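 RAW264.7 seeded 20 h, infected 1 h with RFP-expressing S. Typhimurium (MOI 50), 100 mg/L gentamicin 1 h, then compound with 20 mg/L gentamicin 24 h. Cells stained with CellTracker Green, fixed in 3.7% formaldehyde, DAPI 0.2 mg/L. Whole-well high-content imaging at 10×; viable cells counted as DAPI-stained nuclei; CC50 calculated.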

[3] = Selectivity ratio of CC50 for cytotoxicity against mouse RAW264.7 cells to EC50 for antibacterial activity against intracellular multidrug-resistant Salmonella typhimurium ATCC14028 infected in mouse RAW264.7 cells; type: toxicity, cell-based; details: read-out: Ratio CC50/EC50; in short: as §1
[4] = test system: Salmonella typhimurium; experiment: Antibacterial activity against intracellular ciprofloxacin-resistant Salmonella typhimurium NL10 infected in mouse RAW264.7 cells assessed as reduction in number of intracellular bacteria incubated for 24 hrs in presence of gentamycin by CFU assay; type: functional, organism-based, Salmonella enterica subsp. enterica serovar Typhimurium; details: Salmonella enterica, NL10, RAW264.7, 24 h
In short: (§2)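 Bacteria were subcultured 1:100 from overnight LB cultures for 2 h at 37°C and resuspended in PBS to OD600 0.6. Host cells in 6-well plates were infected at MOI 25 for 1 h, treated with 100 mg/L gentamicin for 1 h, then given compound plus 20 mg/L gentamicin for 24 h. Cells were lysed in 0.1% Triton X-100, and lysates were serially diluted and plated on LB agar (37°C, 18 h) for CFU counts.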

[5] = test system: Salmonella typhimurium; experiment: Antibacterial activity against intracellular multidrug-resistant Salmonella typhimurium ATCC14028 infected in human HT-29 cells assessed as reduction in viability of intracellular bacteria incubated for 24 hrs in presence of gentamicin by CFU assay; type: functional, organism-based, Salmonella enterica subsp. enterica serovar Typhimurium; details: Salmonella enterica, ATCC14028, HT-29, 24 h; in short: as §2
[6] = Cytotoxicity against human Intestine 407 cells assessed as reduction in cell viability in presence of gentamicin and measured after 24 hrs by MTT assay; type: toxicity, cell-based
In short: (§3)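 Cells were seeded and grown 20 h, then given test compound for 24 h. Media were DMEM + 10% heat-inactivated FBS (RAW264.7, J774.1, INT-407), RPMI 1640 + 10% FBS (THP-1) and McCoy's 5A + 10% FBS (HT-29, HCT-116), at 37°C and 5% CO2. MTT was added at 0.5 g/L for 1 h, formazan dissolved in DMSO, and A570 read. CC50 was calculated by curve fitting.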

[7] = test system: Staphylococcus aureus; experiment: Antibacterial activity against methicillin-resistant Staphylococcus aureus USA 300 infected in mouse RAW264.7 cells assessed as reduction in number of viable intracellular bacteria incubated for 24 hrs by CFU assay; type: functional, organism-based; details: USA 300, RAW264.7, 24 h; in short: as §2
[8] = Cytotoxicity against human HCT-116 cells assessed as reduction in cell viability in presence of gentamicin and measured after 24 hrs by MTT assay; type: toxicity, cell-based; in short: as §3
[9] = test system: Salmonella typhimurium; experiment: Antibacterial activity against intracellular multidrug-resistant Salmonella typhimurium ATCC14028 infected in human Intestine 407 cells assessed as reduction in viability of intracellular bacteria incubated for 24 hrs in presence of gentamicin by CFU assay; type: functional, organism-based, Salmonella enterica subsp. enterica serovar Typhimurium; details: Salmonella enterica, ATCC14028, Intestine 407, 24 h; in short: as §2
[10] = test system: Listeria monocytogenes; experiment: Antibacterial activity against Listeria monocytogenes infected in mouse RAW264.7 cells assessed as reduction in number of viable intracellular bacteria incubated for 24 hrs by CFU assay; type: functional, organism-based; details: RAW264.7, 24 h
In short: (§4)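 RAW264.7 macrophages in DMEM + 10% heat-inactivated FBS infected 1 h at MOI 25 with bacteria (overnight LB culture diluted 1:100, grown 2 h at 37°C, resuspended in PBS to OD600 0.6). Washed, 100 mg/L gentamicin 1 h, then compound plus 20 mg/L gentamicin for 24 h. Lysed in 0.1% Triton X-100/PBS 10 min at 37°C, lysates serially diluted onto LB agar, colonies counted after 18 h at 37°C.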

[11] = Cytotoxicity against mouse J774.1 cells assessed as reduction in cell viability in presence of gentamicin and measured after 24 hrs by MTT assay; type: toxicity, cell-based; in short: as §3
[12] = test system: Salmonella typhimurium; experiment: Antibacterial activity against intracellular multidrug-resistant Salmonella typhimurium ATCC14028 infected in human monocytic THP-1 cells assessed as reduction in viability of intracellular bacteria incubated for 24 hrs in presence of gentamicin by CFU assay; type: functional, organism-based, Salmonella enterica subsp. enterica serovar Typhimurium; details: Salmonella enterica, ATCC14028, THP-1, 24 h; in short: as §2
[13] = test system: Salmonella typhimurium; experiment: Antibacterial activity against intracellular multidrug-resistant Salmonella typhimurium ATCC14028 infected in mouse RAW264.7 cells assessed as reduction in number of intracellular bacteria incubated for 24 hrs in presence of gentamycin by CFU assay; type: functional, organism-based, Salmonella enterica subsp. enterica serovar Typhimurium; details: Salmonella enterica, ATCC14028, RAW264.7, 24 h; in short: as §2
[14] = test system: Salmonella typhimurium; experiment: Antibacterial activity against intracellular multidrug-resistant Salmonella typhimurium ATCC14028 infected in human HCT-116 cells assessed as reduction in viability of intracellular bacteria incubated for 24 hrs in presence of gentamicin by CFU assay; type: functional, organism-based, Salmonella enterica subsp. enterica serovar Typhimurium; details: Salmonella enterica, ATCC14028, HCT-116, 24 h; in short: as §2
[15] = Cytotoxicity against human monocytic THP-1 cells assessed as reduction in cell viability in presence of gentamicin and measured after 24 hrs by MTT assay; type: toxicity, cell-based; in short: as §3
[16] = Cytotoxicity against PMA induced human macrophagic THP-1 cells assessed as reduction in cell viability in presence of gentamicin and measured after 24 hrs by MTT assay; type: toxicity, cell-based; details: PMA induced macrophagic THP-1 cells; in short: as §3
[17] = test system: Yersinia enterocolitica; experiment: Antibacterial activity against Yersinia enterocolitica infected in mouse RAW264.7 cells assessed as reduction in number of viable intracellular bacteria incubated for 24 hrs by CFU assay; type: functional, organism-based; details: RAW264.7, 24 h; in short: as §4
[18] = Cytotoxicity against mouse RAW264.7 cells assessed as reduction in cell viability measured after 24 hrs by MTT assay; type: toxicity, cell-based; in short: as §3
[19] = test system: Salmonella typhimurium; experiment: Antibacterial activity against intracellular multidrug-resistant Salmonella typhimurium ATCC14028 infected in PMA induced human macrophagic THP-1 cells assessed as reduction in viability of intracellular bacteria incubated for 24 hrs in presence of gentamicin by CFU assay; type: functional, organism-based, Salmonella enterica subsp. enterica serovar Typhimurium; details: Salmonella enterica, ATCC14028, THP-1, 24 h; in short: as §2
[20] = test system: Salmonella typhimurium; experiment: Antibacterial activity against intracellular multidrug-resistant Salmonella typhimurium ATCC14028 infected in mouse J774.1 cells assessed as reduction in viability of intracellular bacteria incubated for 24 hrs in presence of gentamicin by CFU assay; type: functional, organism-based, Salmonella enterica subsp. enterica serovar Typhimurium; details: Salmonella enterica, ATCC14028, J774.1, 24 h; in short: as §2
[21] = test system: Salmonella typhi; experiment: Antibacterial activity against Salmonella typhi infected in mouse RAW264.7 cells assessed as reduction in number of viable intracellular bacteria incubated for 24 hrs by CFU assay; type: functional, organism-based, Salmonella enterica subsp. enterica serovar Typhi; details: Salmonella enterica, RAW264.7, 24 h; in short: as §2
[22] = test system: Salmonella typhimurium; experiment: Antibacterial activity against intracellular multidrug-resistant clinical isolate Salmonella typhimurium CGC18 infected in mouse RAW264.7 cells assessed as reduction in number of intracellular bacteria incubated for 24 hrs in presence of gentamycin by CFU assay; type: functional, organism-based, Salmonella enterica subsp. enterica serovar Typhimurium; details: Salmonella enterica, CGC18, RAW264.7, 24 h; in short: as §2
[23] = Cytotoxicity against human HT-29 cells assessed as reduction in cell viability in presence of gentamicin and measured after 24 hrs by MTT assay; type: toxicity, cell-based; in short: as §3
[24] = target: D(2) dopamine receptor (Homo sapiens) (UniProt P14416); experiment: Inhibition of isotope-labelled spiperone binding to recombinant dopamine D2 receptor (unknown origin)
In short: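 Human recombinant D2L receptor expressed in CHO cells (20 μg) incubated with increasing compound concentrations and 0.16 nM [3H]spiperone in Tris-HCl pH 7.4, 120 min at 25°C. Bound radioligand measured by filtration, washing and counting. Nonspecific binding defined with 10 μM haloperidol. Run as a contract service.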

Sequence of D(2) dopamine receptor (Homo sapiens) (P14416 whole entry): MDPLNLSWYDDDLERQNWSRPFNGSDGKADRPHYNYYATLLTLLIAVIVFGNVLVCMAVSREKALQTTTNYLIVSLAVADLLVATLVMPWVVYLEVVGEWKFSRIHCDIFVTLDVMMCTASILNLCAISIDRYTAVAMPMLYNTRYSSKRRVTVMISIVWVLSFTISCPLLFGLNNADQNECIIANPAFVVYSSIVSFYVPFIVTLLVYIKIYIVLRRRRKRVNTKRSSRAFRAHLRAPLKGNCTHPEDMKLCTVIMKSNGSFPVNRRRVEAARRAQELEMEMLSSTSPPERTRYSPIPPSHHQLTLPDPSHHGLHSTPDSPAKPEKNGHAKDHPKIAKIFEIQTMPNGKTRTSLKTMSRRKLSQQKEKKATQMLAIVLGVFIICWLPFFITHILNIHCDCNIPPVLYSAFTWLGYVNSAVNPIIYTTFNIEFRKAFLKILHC

| Compound | EC50 [1] [µM] | CC50 [2] [µM] | selectivity ratio [3] | also measured |
| --- | --- | --- | --- | --- |
| Clc1ccc2c(c1)C(NCc1ccccc1)=Nc1ccccc1O2 | 19.7 | 60.8 | 3.1 |  |
| Clc1ccc(CCNC2=Nc3ccccc3Oc3ccc(Cl)cc32)cc1 | 53.5 | > 90 | > 1.7 |  |
| Clc1ccc2c(c1)C(NCCN1CCCC1)=Nc1ccccc1O2 | 4.89 | 26.6 | 5.4 |  |
| Clc1ccc2c(c1)C(NCCCN1CCCCC1)=Nc1ccccc1O2 | 1.12 | 19.6 | 17.5 |  |
| Clc1ccc2c(c1)C(NCCc1cccnc1)=Nc1ccccc1O2 | 38.2 | 74 | 1.9 |  |
| Clc1ccc2c(c1)C(NCCc1ccc(Cl)c(Cl)c1)=Nc1ccccc1O2 | 31.1 | 82.7 | 2.7 |  |
| CC(C)CCNC1=Nc2ccccc2Oc2ccc(Cl)cc21 | 55.1 | 70.1 | 1.3 |  |
| CCC(CC)NC1=Nc2ccccc2Oc2ccc(Cl)cc21 | 28.5 | 72.8 | 2.6 |  |
| Clc1ccc2c(c1)C(NCCN1CCNCC1)=Nc1ccccc1O2 | 0.39 | 23.4 | 60 | EC50 [4]: 0.64 µM; EC50 [5]: 4.05 µM; CC50 at 24 h [6]: 40.5 µM; EC50 [7]: 1.73 µM; CC50 at 24 h [8]: 41 µM; EC50 [9]: 3 µM; EC50 [10]: 1.51 µM; CC50 at 24 h [11]: 15.4 µM; EC50 [12]: 1.78 µM; EC50 [13]: 0.24 µM; EC50 [14]: 2.47 µM; CC50 at 24 h [15]: 28.4 µM; CC50 at 24 h [16]: 30.3 µM; EC50 [17]: 0.83 µM; CC50 at 24 h [18]: 20.7 µM; EC50 [19]: 0.22 µM; EC50 [20]: 0.22 µM; EC50 [21]: 0.28 µM; EC50 [22]: 0.63 µM; CC50 at 24 h [23]: 32.5 µM |
| Clc1ccc2c(c1)C(N1CCNCC1)=Nc1ccccc1O2 [AMOXAPINE] | 7.25 | 107 | 14.8 | inhibition [24]: Active |
| Clc1ccc2c(c1)C(NCC1CC1)=Nc1ccccc1O2 | 44 | 80.3 | 1.8 |  |
| O=C(O)c1cn(C2CC2)c2cc(N3CCNCC3)c(F)cc2c1=O [CIPROFLOXACIN] | 0.15 |  |  |  |
| CN(C)CCNC1=Nc2ccccc2Oc2ccc(Cl)cc21 | 3.65 | 34.6 | 9.5 |  |
| CCCNC1=Nc2ccccc2Oc2ccc(Cl)cc21 | 56 | 112 | 2 |  |
| Clc1ccc2c(c1)C(NCCN1CCCCC1)=Nc1ccccc1O2 | 4.34 | 22.2 | 5.1 |  |
| Clc1ccc2c(c1)C(NCCN1CCOCC1)=Nc1ccccc1O2 | 32 | 84.7 | 2.6 |  |
| NCC(=O)Nc1ccc(-n2nc(C(F)(F)F)cc2-c2ccc3c(ccc4ccccc43)c2)cc1 [AR-12] |  | 7.7 |  |  |
| Clc1ccc2c(c1)C(NCCc1ccncc1)=Nc1ccccc1O2 | 18.5 | 51.1 | 2.8 |  |
| CN1CCCC1CCNC1=Nc2ccccc2Oc2ccc(Cl)cc21 (stereo not drawn) | 1.22 | 23 | 18.9 |  |
| Clc1ccc2c(c1)C(NCCCN1CCCC1)=Nc1ccccc1O2 | 1.12 | 16.3 | 14.6 |  |
| O=C(CNC1=Nc2ccccc2Oc2ccc(Cl)cc21)N1CCCC1 | > 90 | > 90 |  |  |
| Oc1ccc(CCNC2=Nc3ccccc3Oc3ccc(Cl)cc32)cc1 | 33.5 | 52.1 | 1.6 |  |
| Clc1ccc2c(c1)C(NCCc1ccccc1)=Nc1ccccc1O2 | 21.2 | 56.3 | 2.7 |  |
| Fc1ccc(CCNC2=Nc3ccccc3Oc3ccc(Cl)cc32)cc1 | 45.2 | > 90 | > 2 |  |
| CCCCCNC1=Nc2ccccc2Oc2ccc(Cl)cc21 | 54.1 | 72.7 | 1.3 |  |
| O=C1CCCN1CCCNC1=Nc2ccccc2Oc2ccc(Cl)cc21 | > 90 | > 90 |  |  |
